Source: publication PMC5629133 (Drugs in R&D, 2017)
Like-named read-outs stand apart in the source and are kept apart here.

How the values were obtained:
AGP A variant = AGP A variant (Homo sapiens, UniProt P19652); assay: Screening: S-disopyramide binding with drug at 100-fold concentration; conditions: drug at 100-fold concentration of marker
Method in brief: (§1)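 Radiolabelled S-disopyramide or S-warfarin binding to human AGP was measured with and without test compound at 100-fold the marker concentration. Incubation was 15 min at 37 °C, followed by ultrafiltration at 2000×g and scintillation counting. Marker binding remaining at 100-fold inhibitor was taken as non-specific. Compounds cutting specific binding by more than 70% went forward to quantitative analysis.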

[1] = target: AGP A variant (S-disopyramide binding site) (Homo sapiens, UniProt P19652); conditions: among the drugs tested
Method in brief: (§2)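 Human AGP was incubated with radiolabelled S-warfarin or [3H]S-disopyramide, with a series of unlabelled marker levels and test compound at 9.62, 19.2 and 48.1 μM, for 15 min at 37 °C. Ultrafiltration ran at 2000×g for 5 min at 37 °C, with a 30,000 MW cut-off for disopyramide. Mixture and filtrate radioactivity were counted by scintillation. Ki came from a non-linear least-squares competitive inhibition model with a constant non-specific binding term.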

AGP F1/S variants = AGP F1/S variants (Homo sapiens, UniProt P02763); assay: Effect of other drugs on binding of tamsulosin to human AGP
Method in brief: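 Commercial human AGP was mixed with unlabelled tamsulosin (40–500 μM solutions added), [3H]tamsulosin, and test compound at 9.62, 19.2 and 48.1 μM, then incubated for 15 min at 37 °C. Ultrafiltration used a 5000 MW cut-off at 2000×g for 5 min at 37 °C. Mixture and filtrate were counted by liquid scintillation. Ki was fitted by non-linear least squares to a competitive inhibition model with non-specific binding held constant.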

[2] = target: AGP F1/S variant mixture (S-warfarin binding site) (Homo sapiens, UniProt P02763); assay: Competitive inhibition of S-warfarin binding to human AGP by ultrafiltration; conditions: among the drugs tested
Method in brief: as §2

human AGP variants = conditions: cited from earlier work; for Binding to AGP: used as positive controls
AGP F1/S variant mixture = AGP F1/S variant mixture (Homo sapiens, UniProt P02763); assay: Screening: S-warfarin binding with drug at 100-fold concentration; conditions: drug at 100-fold concentration of marker
Method in brief: as §1

In the case of `CSc1ccc2c(c1)N(CCC1CCCCN1C)c1ccccc1S2` (centres unmarked) [Thioridazine], the “Inhibition of binding of S-disopyramide” value (AGP A variant) is reported as “markedly inhibited”, the “Binding affinity for the AGP A variant (S-disopyramide binding site)” value (from here on “Binding affinity for the AGP A variant”) [1] is reported as “relatively high” and the “Effect on binding of tamsulosin” value (AGP F1/S variants) is reported as “significantly decreased”. The “Binding affinity for the AGP F1/S variant mixture (S-warfarin binding site)” value (shortened to “Binding affinity … (S-warfarin binding site)”) [2] was “relatively high”, the “Binding to AGP” value (human AGP variants) was “bind strongly to AGP” and the “Inhibition of binding of warfarin” value (AGP F1/S variant mixture) was “markedly inhibited”.
In the case of `CCOc1ccccc1OCCN[C@H](C)Cc1ccc(OC)c(S(N)(=O)=O)c1` [tamsulosin], the “Binding affinity … (S-warfarin binding site)” value [2] is listed as “relatively high”, the “AGP variant to which the drug binds” value (human AGP variants) is listed as “binds specifically to the F1/S variants” and the “Inhibition of binding of warfarin” value (AGP F1/S variant mixture) is listed as “specifically inhibited”.
In the case of `Clc1ccc(COC(Cn2ccnc2)c2ccc(Cl)cc2Cl)c(Cl)c1` (centres unmarked) [Miconazole], the “Inhibition of binding of S-disopyramide” value (AGP A variant) is reported as “markedly inhibited” and the “Inhibition of binding of warfarin” value (AGP F1/S variant mixture) is reported as “markedly inhibited”.
For `CN(C)CCCN1c2ccccc2Sc2ccc(Cl)cc21` [chlorpromazine], the “AGP variant to which the drug binds” value (human AGP variants; separate AGP variants) is given as “to both variants”.
For `CC(C)N(CCC(C(N)=O)(c1ccccc1)c1ccccn1)C(C)C` (centres unmarked) [disopyramide], the “AGP variant to which the drug binds” value (human AGP variants; separate AGP variants) is listed as “bind specifically to the A variant”.
In the case of `CN(C)CCCN1c2ccccc2CCc2ccccc21` [imipramine], the “AGP variant to which the drug binds” value (human AGP variants; separate AGP variants) is listed as “bind specifically to the A variant” and the “Binding to AGP” value (human AGP variants) is listed as “bind strongly to AGP”.
In the case of `CC(=O)CC(c1ccccc1)c1c(O)c2ccccc2oc1=O` (centres unmarked) [warfarin], the “Effect on binding of tamsulosin” value (AGP F1/S variants) is listed as “significantly decreased” and the “AGP variant to which the drug binds” value (human AGP variants; separate AGP variants) is listed as “to an F1/S variant mixture”.
With `COC(=O)C1=C(C)NC(C)=C(C(=O)OCCN(C)Cc2ccccc2)C1c1cccc([N+](=O)[O-])c1` (centres unmarked) [Nicardipine] the “Inhibition of binding of S-disopyramide” value (AGP A variant) was “markedly inhibited”, the “Binding affinity … (S-warfarin binding site)” value [2] was “relatively high” and the “Inhibition of binding of warfarin” value (AGP F1/S variant mixture) was “markedly inhibited”.
For `COc1ccc([C@@H]2Sc3ccccc3N(CCN(C)C)C(=O)[C@@H]2OC(C)=O)cc1` [diltiazem], the “Inhibition of binding of S-disopyramide” value (AGP A variant) was “specifically inhibited”.
For `C=C[C@H]1C[N@@]2CC[C@H]1C[C@H]2[C@H](O)c1ccnc2ccc(OC)cc12` [Quinine], the “Inhibition of binding of S-disopyramide” value (AGP A variant) was “markedly inhibited”, the “Binding affinity for the AGP A variant” value [1] was “relatively high” and the “Inhibition of binding of warfarin” value (AGP F1/S variant mixture) was “markedly inhibited”.
In the case of `CN(C)CCC=C1c2ccccc2CCc2ccccc21` [amitriptyline], the “Inhibition of binding of S-disopyramide” value (AGP A variant) is given as “specifically inhibited” and the “Binding to AGP” value (human AGP variants) is given as “bind strongly to AGP”.
In the case of `CC[C@H]1OC(=O)[C@H](C)[C@@H](O[C@H]2C[C@@](C)(OC)[C@@H](O)[C@H](C)O2)[C@H](C)[C@@H](O[C@@H]2O[C@H](C)C[C@H](N(C)C)[C@H]2O)[C@](C)(O)C[C@@H](C)C(=O)[C@H](C)[C@@H](O)[C@]1(C)O` [Erythromycin], the “Inhibition of binding of S-disopyramide” value (AGP A variant) is reported as “markedly inhibited”, the “Effect on binding of tamsulosin” value (AGP F1/S variants) is reported as “significantly decreased” and the “Inhibition of binding of warfarin” value (AGP F1/S variant mixture) is reported as “markedly inhibited”.
In the case of `CCC(C)(C)C(=O)O[C@H]1C[C@@H](C)C=C2C=C[C@H](C)[C@H](CC[C@@H]3C[C@@H](O)CC(=O)O3)[C@H]21` [Simvastatin], the “Inhibition of binding of S-disopyramide” value (AGP A variant) is reported as “markedly inhibited”, the “Binding affinity … (S-warfarin binding site)” value [2] is reported as “relatively high” and the “Inhibition of binding of warfarin” value (AGP F1/S variant mixture) is reported as “markedly inhibited”.
In the case of `CN(C)C(=O)C(CCN1CCC(O)(c2ccc(Cl)cc2)CC1)(c1ccccc1)c1ccccc1` [Loperamide], the “Inhibition of binding of S-disopyramide” value (AGP A variant) is reported as “specifically inhibited”.
In the case of `COc1ccccc1OCCNCC(O)COc1cccc2[nH]c3ccccc3c12` (centres unmarked) [Carvedilol], the “Effect on binding of tamsulosin” value (AGP F1/S variants) is reported as “significantly decreased”.
For `CC/C(=C(\c1ccccc1)c1ccc(OCCN(C)C)cc1)c1ccccc1` [tamoxifen], the “Inhibition of binding of S-disopyramide” value (AGP A variant) is given as “specifically inhibited” and the “Binding to AGP” value (human AGP variants) is given as “bind strongly to AGP”.
With `CCN(CC)CCCN(c1ccccc1)C1Cc2ccccc2C1` [Aprindine] the “Binding affinity for the AGP A variant” value [1] was “relatively high” and the “Effect on binding of tamsulosin” value (AGP F1/S variants) was “significantly decreased”.
With `CC(C)NCC(O)COc1cccc2ccccc12` (centres unmarked) [propranolol] the “Inhibition of binding of S-disopyramide” value (AGP A variant) was “markedly inhibited” and the “Inhibition of binding of warfarin” value (AGP F1/S variant mixture) was “markedly inhibited”.
In the case of `COc1ccc(Cl)cc1C(=O)NCCc1ccc(S(=O)(=O)NC(=O)NC2CCCCC2)cc1` [Glibenclamide], the “Inhibition of binding of S-disopyramide” value (AGP A variant) is reported as “specifically inhibited”.
